Active and inactive are the calls of the source. The calls are words filed in the database; no cut-off is given here.
What was measured:
Assay type in all cases: cell-based
[1] = molecular target: T1, Peroxisomal multifunctional enzyme type 2 (Mus musculus) (UniProt P51660); assay: Binding affinity to 17beta-HSD4 in mouse LPS-treated RAW264.7 cells at 200 nM by Western blot analysis
T1 sequence (whole entry): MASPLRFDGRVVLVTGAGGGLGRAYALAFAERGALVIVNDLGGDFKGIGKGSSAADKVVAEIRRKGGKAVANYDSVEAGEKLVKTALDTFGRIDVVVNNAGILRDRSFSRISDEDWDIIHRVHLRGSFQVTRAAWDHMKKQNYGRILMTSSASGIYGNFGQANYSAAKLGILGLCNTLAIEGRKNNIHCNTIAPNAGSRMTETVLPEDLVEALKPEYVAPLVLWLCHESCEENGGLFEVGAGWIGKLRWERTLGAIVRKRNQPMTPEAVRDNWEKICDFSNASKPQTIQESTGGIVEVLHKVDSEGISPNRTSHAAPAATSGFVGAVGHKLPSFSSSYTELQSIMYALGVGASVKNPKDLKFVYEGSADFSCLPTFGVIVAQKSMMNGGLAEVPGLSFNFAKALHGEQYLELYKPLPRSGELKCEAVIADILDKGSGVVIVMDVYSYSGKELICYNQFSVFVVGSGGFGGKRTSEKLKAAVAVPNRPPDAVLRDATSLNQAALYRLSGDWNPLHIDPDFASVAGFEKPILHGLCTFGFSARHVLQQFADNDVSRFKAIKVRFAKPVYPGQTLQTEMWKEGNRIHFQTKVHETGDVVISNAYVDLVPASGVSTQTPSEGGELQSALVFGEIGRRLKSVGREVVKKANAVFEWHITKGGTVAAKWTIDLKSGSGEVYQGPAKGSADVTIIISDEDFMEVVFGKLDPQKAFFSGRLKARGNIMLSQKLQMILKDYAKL
How it was run: (§1)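 Streptavidin affinity pull-down was run side by side in lysates from LPS-treated and untreated mouse Raw264.7 macrophages. Biotin, biotinylated β-sitosterol or biotinylated cholesterol was used at 200 nM for 17β-HSD4 and 600 nM for E-Syt1. Probe incubation with lysate was 2 h, followed by overnight streptavidin agarose capture.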

[2] = molecular target: T2, Peroxisomal multifunctional enzyme type 2 (Homo sapiens) (UniProt P51659); assay: Binding affinity to 17beta-HSD4 in human PC3 cells at 200 nM by affinity chromatography analysis; conditions: PC-3
T2 sequence (whole entry): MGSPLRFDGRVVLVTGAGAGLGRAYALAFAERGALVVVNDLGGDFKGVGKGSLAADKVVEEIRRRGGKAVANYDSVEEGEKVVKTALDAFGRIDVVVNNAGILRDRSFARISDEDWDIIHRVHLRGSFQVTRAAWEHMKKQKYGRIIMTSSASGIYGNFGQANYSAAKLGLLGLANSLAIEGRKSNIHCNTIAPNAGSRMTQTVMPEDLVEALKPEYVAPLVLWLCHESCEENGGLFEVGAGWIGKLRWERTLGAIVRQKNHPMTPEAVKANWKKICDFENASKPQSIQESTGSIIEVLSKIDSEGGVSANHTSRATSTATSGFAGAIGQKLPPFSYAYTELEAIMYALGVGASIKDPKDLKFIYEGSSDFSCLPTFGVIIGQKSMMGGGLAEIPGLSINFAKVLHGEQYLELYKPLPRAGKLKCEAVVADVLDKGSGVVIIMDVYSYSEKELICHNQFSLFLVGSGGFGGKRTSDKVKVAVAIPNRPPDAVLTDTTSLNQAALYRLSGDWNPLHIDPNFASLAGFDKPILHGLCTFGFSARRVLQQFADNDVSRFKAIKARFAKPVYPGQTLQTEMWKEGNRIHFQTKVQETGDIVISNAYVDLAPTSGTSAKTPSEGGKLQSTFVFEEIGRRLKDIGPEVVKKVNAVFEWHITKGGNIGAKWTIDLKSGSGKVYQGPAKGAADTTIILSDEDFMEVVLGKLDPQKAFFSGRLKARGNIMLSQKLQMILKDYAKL

[3] = molecular target: T3, 3-oxo-5-alpha-steroid 4-dehydrogenase 1 (Homo sapiens) (UniProt P18405); assay: Binding affinity to S5A1 in human DU145 cells at 200 to 600 nM by affinity chromatography analysis; conditions: DU-145
T3 sequence (whole entry): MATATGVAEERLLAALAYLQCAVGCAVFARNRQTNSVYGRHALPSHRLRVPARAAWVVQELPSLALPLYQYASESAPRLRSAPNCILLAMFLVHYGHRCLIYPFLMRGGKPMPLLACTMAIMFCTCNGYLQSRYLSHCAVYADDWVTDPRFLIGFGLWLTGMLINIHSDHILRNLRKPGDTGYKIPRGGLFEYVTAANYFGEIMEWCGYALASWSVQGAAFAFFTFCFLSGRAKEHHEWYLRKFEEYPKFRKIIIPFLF

[4] = molecular target: T2, Peroxisomal multifunctional enzyme type 2 (Homo sapiens); assay: Binding affinity to 17beta-HSD4 in human DU145 cells at 200 nM by affinity chromatography analysis; conditions: DU-145
[5] = molecular target: T3, 3-oxo-5-alpha-steroid 4-dehydrogenase 1 (Homo sapiens); assay: Binding affinity to S5A1 in human PC3 cells at 200 to 600 nM by affinity chromatography analysis; conditions: PC-3
[6] = molecular target: T1, Peroxisomal multifunctional enzyme type 2 (Mus musculus); assay: Binding affinity to 17beta-HSD4 in mouse RAW264.7 cells at 200 nM by Western blot analysis; how it was run: as §1
[7] = molecular target: T4, Extended synaptotagmin-1 (Homo sapiens) (UniProt Q9BSJ8); assay: Binding affinity to E-Syt1 in human PC3 cells at 600 nM by affinity chromatography analysis; conditions: PC-3
T4 sequence (whole entry): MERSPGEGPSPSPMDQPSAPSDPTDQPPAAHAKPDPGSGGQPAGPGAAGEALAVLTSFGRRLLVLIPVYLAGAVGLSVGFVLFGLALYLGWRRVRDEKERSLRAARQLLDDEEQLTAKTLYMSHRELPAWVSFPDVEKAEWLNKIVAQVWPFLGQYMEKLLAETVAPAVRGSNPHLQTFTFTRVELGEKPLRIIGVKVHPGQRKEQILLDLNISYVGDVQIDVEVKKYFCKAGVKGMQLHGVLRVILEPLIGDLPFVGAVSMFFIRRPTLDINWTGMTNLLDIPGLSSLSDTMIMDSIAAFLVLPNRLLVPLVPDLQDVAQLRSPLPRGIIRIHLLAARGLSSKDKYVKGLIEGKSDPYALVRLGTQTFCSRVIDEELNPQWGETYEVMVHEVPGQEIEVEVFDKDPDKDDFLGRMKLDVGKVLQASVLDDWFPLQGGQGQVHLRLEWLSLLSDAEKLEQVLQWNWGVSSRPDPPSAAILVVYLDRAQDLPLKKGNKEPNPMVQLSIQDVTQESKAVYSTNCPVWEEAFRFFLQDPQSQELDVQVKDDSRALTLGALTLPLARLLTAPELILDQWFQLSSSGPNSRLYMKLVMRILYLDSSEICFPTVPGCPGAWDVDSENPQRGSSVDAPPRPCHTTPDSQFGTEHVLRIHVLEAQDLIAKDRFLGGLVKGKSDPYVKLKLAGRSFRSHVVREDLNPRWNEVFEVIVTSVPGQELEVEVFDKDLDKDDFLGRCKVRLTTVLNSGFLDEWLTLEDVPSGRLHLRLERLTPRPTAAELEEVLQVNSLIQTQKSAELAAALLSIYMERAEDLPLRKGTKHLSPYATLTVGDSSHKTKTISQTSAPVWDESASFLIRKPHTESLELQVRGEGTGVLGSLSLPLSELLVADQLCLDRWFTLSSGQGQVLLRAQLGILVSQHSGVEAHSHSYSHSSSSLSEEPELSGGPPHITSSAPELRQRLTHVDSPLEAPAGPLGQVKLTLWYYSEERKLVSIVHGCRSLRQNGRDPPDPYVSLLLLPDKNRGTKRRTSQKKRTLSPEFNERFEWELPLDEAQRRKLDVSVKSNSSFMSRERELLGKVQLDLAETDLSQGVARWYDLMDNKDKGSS

[8] = molecular target: T1, Peroxisomal multifunctional enzyme type 2 (Mus musculus); assay: Binding affinity to 17beta-HSD4 in mouse LPS-treated RAW264.7 cells at 200 nM after 2 hrs by MALDI mass spectrometry analysis
[9] = molecular target: T1, Peroxisomal multifunctional enzyme type 2 (Mus musculus); assay: Binding affinity to 17beta-HSD4 in mouse RAW264.7 cells at 200 nM after 2 hrs by MALDI mass spectrometry analysis; how it was run: as §1
[10] = molecular target: T5, Extended synaptotagmin-1 (Mus musculus) (UniProt Q3U7R1); assay: Binding affinity to E-Syt1 in mouse LPS-treated RAW264.7 cells at 600 nM by Western blot analysis; how it was run: as §1
T5 sequence (whole entry): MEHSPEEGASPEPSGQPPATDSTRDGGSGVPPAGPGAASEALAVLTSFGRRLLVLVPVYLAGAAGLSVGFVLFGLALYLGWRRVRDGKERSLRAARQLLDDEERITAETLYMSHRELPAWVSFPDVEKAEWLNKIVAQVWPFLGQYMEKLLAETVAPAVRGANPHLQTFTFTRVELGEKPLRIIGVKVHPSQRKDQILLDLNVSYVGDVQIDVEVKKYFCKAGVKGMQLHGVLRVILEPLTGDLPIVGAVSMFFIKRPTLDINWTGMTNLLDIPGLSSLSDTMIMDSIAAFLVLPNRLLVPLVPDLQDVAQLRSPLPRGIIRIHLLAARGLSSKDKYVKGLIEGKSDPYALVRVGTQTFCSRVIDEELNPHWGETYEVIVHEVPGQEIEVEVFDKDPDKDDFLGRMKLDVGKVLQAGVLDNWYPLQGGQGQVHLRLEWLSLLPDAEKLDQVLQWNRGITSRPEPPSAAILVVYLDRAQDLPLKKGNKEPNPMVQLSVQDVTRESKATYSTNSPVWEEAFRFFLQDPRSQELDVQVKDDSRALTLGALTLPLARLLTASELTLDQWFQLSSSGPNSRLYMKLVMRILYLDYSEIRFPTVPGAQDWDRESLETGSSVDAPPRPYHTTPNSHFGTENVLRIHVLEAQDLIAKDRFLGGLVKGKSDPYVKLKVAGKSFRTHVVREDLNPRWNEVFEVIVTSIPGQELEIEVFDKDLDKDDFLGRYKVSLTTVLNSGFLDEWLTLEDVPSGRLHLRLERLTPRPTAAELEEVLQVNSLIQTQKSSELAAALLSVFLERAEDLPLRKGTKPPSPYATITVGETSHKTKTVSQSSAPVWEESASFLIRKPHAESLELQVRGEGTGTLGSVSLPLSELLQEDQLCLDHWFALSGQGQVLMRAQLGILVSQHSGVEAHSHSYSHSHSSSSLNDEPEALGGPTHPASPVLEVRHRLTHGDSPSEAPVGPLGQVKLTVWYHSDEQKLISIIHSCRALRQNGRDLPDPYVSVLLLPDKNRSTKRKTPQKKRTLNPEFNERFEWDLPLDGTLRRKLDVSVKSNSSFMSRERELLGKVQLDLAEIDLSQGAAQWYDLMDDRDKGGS

[11] = molecular target: T5, Extended synaptotagmin-1 (Mus musculus); assay: Binding affinity to E-Syt1 in mouse LPS-treated RAW264.7 cells at 600 nM after 2 hrs by MALDI mass spectrometry analysis
[12] = molecular target: T5, Extended synaptotagmin-1 (Mus musculus); assay: Binding affinity to E-Syt1 in mouse RAW264.7 cells at 600 nM after 2 hrs by MALDI mass spectrometry analysis; how it was run: as §1
[13] = molecular target: T5, Extended synaptotagmin-1 (Mus musculus); assay: Binding affinity to E-Syt1 in mouse RAW264.7 cells at 600 nM by Western blot analysis; how it was run: as §1
[14] = molecular target: T4, Extended synaptotagmin-1 (Homo sapiens); assay: Binding affinity to E-Syt1 in human DU145 cells at 600 nM by affinity chromatography analysis; conditions: DU-145

Activity [1] | Activity [2] | Activity [3] | Activity [4] | Activity [5] | Activity [6] | Activity [7] | Activity [8] | Activity [9] | Activity [10] | Activity [11] | Activity [12] | Activity [13] | Activity [14] | Structure (SMILES)
Active | Active | inactive | Active | inactive | Active |  |  |  |  |  |  |  |  | CC(C)CCC[C@@H](C)[C@H]1CC[C@H]2[C@@H]3CC=C4C[C@@H](OCc5cn(CCOCCOCCOCCNC(=O)CCCC[C@@H]6SC[C@@H]7NC(=O)N[C@@H]76)nn5)CC[C@]4(C)[C@H]3CC[C@]12C
Active | Active | inactive | Active | inactive | Active | Active | Active | Active | Active | Active | Active | Active | Active | CC[C@H](CC[C@@H](C)[C@H]1CC[C@H]2[C@@H]3CC=C4C[C@@H](OCc5cn(CCOCCOCCOCCNC(=O)CCCC[C@@H]6SC[C@@H]7NC(=O)N[C@@H]76)nn5)CC[C@]4(C)[C@H]3CC[C@]12C)C(C)C

From ChEMBL document CHEMBL3621130, “Identification and characterization of β-sitosterol target proteins” (Bioorg Med Chem Lett, 2015)
